Results taken from ChEMBL document CHEMBL1781977, “Design and synthesis of 3,5-diarylisoxazole derivatives as novel class of anti-hyperglycemic and lipid lowering agents” (Bioorg Med Chem, 2009).
pIC50: −log10 of the molar value. Calls of active or inactive are those of the source. No cut-off for these calls is given here.

Columns and labels:
[1] = molecular target: T1, Tyrosine-protein phosphatase non-receptor type 1 (Homo sapiens) (UniProt P18031); assay: Inhibition of protein tyrosine phosphatase-1B at 10 uM incubated for 10 mins using pNPP substrate by modified Goldstein method; set-up: Activity: scale not given: the % may be the effect or the level left
T1 sequence (whole entry): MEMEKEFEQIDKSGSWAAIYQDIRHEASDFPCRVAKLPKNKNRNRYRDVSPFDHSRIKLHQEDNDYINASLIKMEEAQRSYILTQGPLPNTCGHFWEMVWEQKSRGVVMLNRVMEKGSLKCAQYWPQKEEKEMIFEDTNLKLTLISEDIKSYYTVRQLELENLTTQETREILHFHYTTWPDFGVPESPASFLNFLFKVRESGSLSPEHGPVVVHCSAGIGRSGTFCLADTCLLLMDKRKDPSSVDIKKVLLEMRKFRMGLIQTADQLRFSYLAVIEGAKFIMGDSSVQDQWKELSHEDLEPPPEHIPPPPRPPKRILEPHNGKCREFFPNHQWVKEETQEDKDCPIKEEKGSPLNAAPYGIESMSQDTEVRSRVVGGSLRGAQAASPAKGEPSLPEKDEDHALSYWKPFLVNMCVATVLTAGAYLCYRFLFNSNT
In short: (§1)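 PTP-1B: compound preincubated 10 min with enzyme, with or without 0.01% Triton X-100. Then 10 mM pNPP in 50 mM HEPES pH 7.0 with 1 mM DTT and 2 mM EDTA, 30 min at 37 °C. Stopped with 0.1 N NaOH; absorbance read at 410 nm. p-Nitrophenolate calculated using ε 1.78 × 10⁴ M⁻¹cm⁻¹. Sodium orthovanadate used as reference.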

[2] = molecular target: T2, Tyrosine-protein phosphatase non-receptor type 1 (Homo sapiens, UniProt P18031); assay: Inhibition of protein tyrosine phosphatase-1B at 10 uM incubated for 10 mins using pNPP substrate in absence of Triton X-100 by modified Goldstein method; in short: as §1
T2 sequence (P18031 whole entry): T1 sequence (whole entry)

Rattus norvegicus [3] = assay: Antihyperglycemic activity against sucrose challenged streptozotocin-induced diabetic Sprague-Dawley albino rat assessed as reduction in blood glucose level at 100 mg/kg, po administered 30 mins before sucrose challenge measured after 5 hrs; format: functional
In short: (§2)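 Male Sprague Dawley rats, 160 ± 20 g, fasted overnight, given streptozotocin 60 mg/kg ip in 100 mM citrate pH 4.5. Rats with glucose 144–270 mg/dl at 48 h count as diabetic, 5–6 per group. Dosed 100 mg/kg orally in 1.0% gum acacia. Sucrose 2.5 g/kg given 30 min later. Glucose read at 30–300 min and 24 h. Non-responders excluded.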

Rattus norvegicus [4] = assay: Antihyperglycemic activity in Charles Foster/Wistar albino rat assessed as reduction in blood glucose level at 100 mg/kg, po administered 30 mins before sucrose challenge; format: functional
In short: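 Male Charles Foster/Wistar rats, 160 ± 20 g, fasted 16 h; animals with glucose 60–80 mg/dl used, 5–6 per group. Given 100 mg/kg orally as suspension in 1.0% gum acacia (controls vehicle alone). Sucrose 10.0 g/kg orally 30 min later. Glucometer readings at 30, 60, 90, 120 min. Percent activity derived from AUC of treated versus control groups.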

Rattus norvegicus [5] = assay: Antihyperglycemic activity against sucrose challenged streptozotocin-induced diabetic Sprague-Dawley albino rat assessed as reduction in blood glucose level at 100 mg/kg, po administered 30 mins before sucrose challenge measured after 24 hrs; format: functional; in short: as §2
[6] = molecular target: T2, Tyrosine-protein phosphatase non-receptor type 1; assay: Inhibition of protein tyrosine phosphatase-1B at 10 uM incubated for 10 mins using pNPP substrate in presence of 0.01% Triton X-100 by modified Goldstein method; in short: as §1
[7] = molecular target: Dipeptidyl peptidase 4 (Homo sapiens) (UniProt P27487); assay: Inhibition of DPP4 assessed as rate of substrate cleavage using Gly-Pro-AMC substrate by spectrofluorometry
In short: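 DPP-IV activity read by fluorescence at 37 °C, excitation 355 nm and emission 460 nm. Initial rate calculated over the first 15 min as increase in fluorescence intensity.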

Rattus norvegicus [8] = assay: Antihyperglycemic activity against sucrose challenged streptozotocin-induced diabetic Sprague-Dawley albino rat assessed as reduction in blood glucose level at 7.5 mg/kg, po administered 30 mins before sucrose challenge; format: functional
In short: (§3)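 Streptozotocin-diabetic Sprague Dawley rats: streptozotocin 60 mg/kg ip in citrate pH 4.5; rats at 144–270 mg/dl after 48 h used. Oral doses of 7.5–100 mg/kg in 1.0% gum acacia, then sucrose 2.5 g/kg. Glucose measured at 30, 60, 90, 120, 180, 240, 300 and 1440 min. ED50 taken from dose response. Mean ± SD, n = 5; Dunnett's test.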

Mus musculus [9] = species: Mus musculus; assay: Antihyperglycemic activity in C57BL/Ks db/db mouse assessed as reduction in blood glucose level measured after 3 days relative to control; format: functional
Mus musculus [10] = assay: Antihyperglycemic activity in C57BL/Ks db/db mouse assessed as reduction in blood glucose level at 100 mg/kg, po measured 10 days post dose by postprandial glucose tolerance test; format: functional; details: 240 h, in the assay text read “oral glucose tolerance test” for “postprandial glucose tolerance test”
In short: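 db/db mice (C57BL/KsBom, 12–18 weeks, 40–50 g) given 100 mg/kg orally, vehicle 1.0% gum acacia. Day 10 OGTT after overnight fast: glucose at −30 min and drug given, then glucose at 0 min. Glucose 3 g/kg given, with readings at 30, 60, 90 and 120 min.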

Rattus norvegicus [11] = assay: Antihyperglycemic activity against sucrose challenged streptozotocin-induced diabetic Sprague-Dawley albino rat assessed as reduction in blood glucose level administered orally 30 mins before sucrose challenge; format: functional; details: po; in short: as §3
Mus musculus [12] = assay: Antidyslipidemic activity in C57BL/Ks db/db mouse assessed as reduction in plasma triglyceride level at 100 mg/kg, po; format: functional
In short: (§4)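 db/db mice (C57BL/KsBom, 12–18 weeks, 5 male and 5 female) dosed orally at 100 mg/kg in 1.0% gum acacia. Blood collected on day 8 for serum lipids. Mean ± SD, n = 5, against vehicle-treated db/db controls; Dunnett's test.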

Mus musculus [13] = assay: Antihyperglycemic activity in C57BL/Ks db/db mouse assessed as reduction in blood glucose level at 100 mg/kg, po measured 6 days post dose by postprandial glucose tolerance test; format: functional; details: 144 h
In short: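 C57BL/KsBom-db mice, 12–18 weeks, 40–50 g, 5 male and 5 female, at 23 °C with 12/12 h light cycle. Treated orally at 100 mg/kg, vehicle 1.0% gum acacia. Day 6 postprandial test: glucose at −0.5 h and 0 h, then at 1, 2, 3, 4 and 6 h after dosing.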

Rattus norvegicus [14] = assay: Antihyperglycemic activity against sucrose challenged streptozotocin-induced diabetic Sprague-Dawley albino rat assessed as reduction in blood glucose level at 100 mg/kg, po administered 30 mins before sucrose challenge; format: functional; in short: as §2
Mus musculus [15] = assay: Antidyslipidemic activity in C57BL/Ks db/db mouse assessed as plasma HDL-cholesterol level at 100 mg/kg, po; format: functional; in short: as §4
Rattus norvegicus [16] = assay: Antihyperglycemic activity against sucrose challenged streptozotocin-induced diabetic Sprague-Dawley albino rat assessed as reduction in blood glucose level at 15 mg/kg, po administered 30 mins before sucrose challenge; format: functional; in short: as §3
Mus musculus [17] = assay: Antidyslipidemic activity in C57BL/Ks db/db mouse assessed as reduction in plasma cholesterol level at 100 mg/kg, po; format: functional; in short: as §4
Rattus norvegicus [18] = assay: Antihyperglycemic activity against sucrose challenged streptozotocin-induced diabetic Sprague-Dawley albino rat assessed as reduction in blood glucose level at 50 mg/kg, po administered 30 mins before sucrose challenge; format: functional; in short: as §3
Rattus norvegicus [19] = assay: Antihyperglycemic activity against sucrose challenged streptozotocin-induced diabetic Sprague-Dawley albino rat assessed as reduction in blood glucose level at 25 mg/kg, po administered 30 mins before sucrose challenge; format: functional; in short: as §3

Dipeptidyl peptidase 4 (Homo sapiens), sequence (P27487 whole entry, looked up): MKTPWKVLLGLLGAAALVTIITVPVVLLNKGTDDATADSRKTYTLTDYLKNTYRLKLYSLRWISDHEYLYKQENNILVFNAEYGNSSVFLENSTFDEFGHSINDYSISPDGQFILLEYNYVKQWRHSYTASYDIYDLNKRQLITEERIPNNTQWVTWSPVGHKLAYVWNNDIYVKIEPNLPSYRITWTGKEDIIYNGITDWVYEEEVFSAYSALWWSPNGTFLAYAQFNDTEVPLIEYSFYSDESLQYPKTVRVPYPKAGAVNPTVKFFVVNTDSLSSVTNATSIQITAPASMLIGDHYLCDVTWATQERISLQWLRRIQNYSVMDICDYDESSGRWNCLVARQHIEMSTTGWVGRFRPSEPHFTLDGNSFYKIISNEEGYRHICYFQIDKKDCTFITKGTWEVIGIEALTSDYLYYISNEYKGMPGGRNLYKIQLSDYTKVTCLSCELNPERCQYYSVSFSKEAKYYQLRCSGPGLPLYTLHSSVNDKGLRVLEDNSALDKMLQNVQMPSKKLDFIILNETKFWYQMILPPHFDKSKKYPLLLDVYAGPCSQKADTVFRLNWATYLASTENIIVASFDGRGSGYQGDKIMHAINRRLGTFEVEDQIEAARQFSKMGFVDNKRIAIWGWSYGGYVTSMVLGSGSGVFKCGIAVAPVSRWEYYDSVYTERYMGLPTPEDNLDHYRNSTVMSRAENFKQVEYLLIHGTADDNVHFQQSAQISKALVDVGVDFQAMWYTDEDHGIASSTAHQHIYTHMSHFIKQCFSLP

| SMILES | inhibition [1] [%] | pIC50 [2] | inhibition in vivo at 100 mg/kg (Rattus norvegicus [3]) [%] | inhibition in vivo at 100 mg/kg (Rattus norvegicus [4]) [%] | inhibition in vivo at 100 mg/kg (Rattus norvegicus [5]) [%] | pIC50 [6] | also measured |
| --- | --- | --- | --- | --- | --- | --- | --- |
| COc1ccc(-c2cc(-c3ccccc3)no2)c(OCCCN2CCCC2)c1 | 82.7 | 5.46 | 13.4 | 21.2 | 11.2 | 5.46 | inhibition [7]: inactive |
| COc1ccc(-c2cc(-c3ccccc3)no2)c(OCCN2CCCC2)c1 | 99.2 | 5.82 | 27.7 | 36.9 | 28.7 | 5.82 | inhibition in vivo at 7.5 mg/kg (Rattus norvegicus [8]): 11.5%; inhibition (INH) (Mus musculus [9]): 22.8%; inhibition in vivo at 100 mg/kg (Mus musculus [10]): 21.6%; ED50 (Rattus norvegicus [11]): 54.8 mg/kg; inhibition in vivo at 100 mg/kg (Mus musculus [12]): -10.5%; inhibition in vivo at 100 mg/kg (Mus musculus [13]): 21.4%; inhibition in vivo at 100 mg/kg (Rattus norvegicus [14]): 27.7%; Activity (Mus musculus [15]): 3%; inhibition in vivo at 15 mg/kg (Rattus norvegicus [16]): 13.7%; inhibition in vivo at 100 mg/kg (Mus musculus [17]): -17.6%; inhibition in vivo at 50 mg/kg (Rattus norvegicus [18]): 18.5%; inhibition [7]: inactive; inhibition in vivo at 25 mg/kg (Rattus norvegicus [19]): 15.2% |
| CCN(CC)CCCOc1cc(OC)ccc1-c1cc(-c2ccccc2)no1 | 21.8 | 4.55 | 7.8 | 14.3 | 9.2 | 4.55 |  |
| COc1ccc(-c2cc(-c3ccccc3)no2)c(OCCN(C(C)C)C(C)C)c1 | 89.4 | 5.26 | 11.4 | 21.7 | 9.7 | 5.26 | inhibition [7]: inactive |
| COc1ccc(-c2cc(-c3ccccc3)no2)c(O)c1 | 21.8 | 4.56 |  | 9.8 |  | 4.56 |  |
| COc1ccc(-c2cc(-c3ccccc3)no2)c(OCCCN2CCCCC2)c1 | 89.5 | 5.36 | 14.7 | 20.8 | 15 | 5.35 | inhibition [7]: inactive |
| COc1ccc(Cl)cc1C(=O)NCCc1ccc(S(=O)(=O)NC(=O)NC2CCCCC2)cc1 [GLYBURIDE] |  |  | 32.8 | 33.9 |  |  | inhibition (INH) (Mus musculus [9]): 13.6% |
| CCN(CC)CCOc1cc(OC)ccc1-c1cc(-c2ccccc2)no1 | 94.7 | 5.53 | 26.9 | 29.9 | 25.7 | 5.54 | inhibition in vivo at 7.5 mg/kg (Rattus norvegicus [8]): 10.3%; inhibition (INH) (Mus musculus [9]): 21%; inhibition in vivo at 100 mg/kg (Mus musculus [10]): 21.5%; ED50 (Rattus norvegicus [11]): 45.3 mg/kg; inhibition in vivo at 100 mg/kg (Mus musculus [12]): -12%; inhibition in vivo at 100 mg/kg (Mus musculus [13]): 22.6%; inhibition in vivo at 100 mg/kg (Rattus norvegicus [14]): 25.4%; Activity (Mus musculus [15]): 3.9%; inhibition in vivo at 15 mg/kg (Rattus norvegicus [16]): 15.5%; inhibition in vivo at 100 mg/kg (Mus musculus [17]): -14.5%; inhibition in vivo at 50 mg/kg (Rattus norvegicus [18]): 21.7%; inhibition [7]: inactive; inhibition in vivo at 25 mg/kg (Rattus norvegicus [19]): 19.5% |
| CCOC(=O)CCCOc1cc(OC)ccc1-c1cc(-c2ccccc2)no1 | 20.1 | 4.57 |  | 4.6 |  | 4.57 |  |
| COc1ccc(-c2cc(-c3ccccc3)no2)c(OCCN(C)C)c1 | 33.5 | 4.62 | 15.3 | 16.8 | 15.9 | 4.61 |  |
| CCCCN(C)CCCOc1cc(OC)ccc1-c1cc(-c2ccccc2)no1 | 14.4 | 4.43 | 12.6 | 15 | 14.2 | 4.43 |  |
| COc1ccc(-c2cc(-c3ccccc3)no2)c(OCC2CO2)c1 (stereo unspecified) |  | 4.51 |  | 10.7 |  | 4.50 | Activity [1]: 11.8% |
| COc1ccc(-c2cc(-c3ccccc3)no2)c(OCC(O)CN2CCCCC2)c1 (stereo unspecified) |  | 5.17 | 15.8 | 17 | 16.8 | 5.48 | Activity [1]: 85.9% |
| COc1ccc(-c2cc(-c3ccccc3)no2)c(OCCCN(C)C)c1 | 22.3 | 4.60 |  | 11.8 |  | 4.60 |  |
| COc1ccc(-c2cc(-c3ccccc3)no2)c(OCC(=O)O)c1 |  | 5.04 |  | 11.7 |  | 5.03 | Activity [1]: 75.2% |
| COc1ccc(-c2cc(-c3ccccc3)no2)c(OCCCCl)c1 | 9 | 4.25 |  | 9.24 |  | 4.24 |  |
| COc1ccc(-c2cc(-c3ccccc3)no2)c(OCCN2CCOCC2)c1 | 82.9 | 5.60 |  | 2.8 |  | 5.58 |  |
| COc1ccc(-c2cc(-c3ccccc3)no2)c(OCCCC(=O)O)c1 |  | 4.65 | 14.9 | 14.2 | 14.2 | 4.65 | Activity [1]: 24.4% |
| CN(C)C(=N)NC(=N)N [METFORMIN] |  |  |  | 12.9 | 20.2 |  | inhibition (INH) (Mus musculus [9]): 11.2% |
| CCOC(=O)COc1cc(OC)ccc1-c1cc(-c2ccccc2)no1 | 79.3 | 5.28 |  | 10.4 |  | 5.27 |  |
| CCN(CC)CC(O)COc1cc(OC)ccc1-c1cc(-c2ccccc2)no1 (stereo unspecified) |  | 5.37 | 11.6 | 13.8 | 11.4 | 5.16 | Activity [1]: 82.8% |
| Cc1ccc(S(=O)(=O)NC(=O)NN2CC3CCCC3C2)cc1 (stereo unspecified) [GLICLAZIDE] |  |  | 27.7 | 44.8 |  |  | inhibition (INH) (Mus musculus [9]): 17.4% |
